Active and inactive are the calls of the source. No cut-off for these calls is given here.
Tested on: dengue virus type 2
Experiment: Inhibition of DENV serotype 2 NS2B-NS3 protease expressed in Escherichia coli BL21 lambda (DE3) cells using Abz-Nle-Lys-Arg-Arg-Ser-3-(NO2)Tyr as substrate at 50 uM preincubated for 15 mins followed by substrate addition measured for 15 mins by FRET assay relative to control

Row | Compound | inhibition
1 | CC(C)(C)CCN1C(=O)S/C(=C\c2ccc(C(=O)N[C@@H](CCCNC(=N)N)C(=O)N[C@@H](CCCCN)C(=O)N[C@H](C(N)=O)c3ccccc3)cc2)C1=O | 101%
2 | CCC(CC)N1C(=O)S/C(=C\c2ccc(C(=O)O)cc2)C1=O | 11.2%
3 | CC(C)(C)CN1C(=O)S/C(=C\c2ccc(C(=O)N[C@@H](CCCNC(=N)N)C(=O)N[C@@H](CCCCN)C(=O)N[C@H](C(N)=O)c3ccccc3)cc2)C1=O | 101%
4 | C#CCCN1C(=O)S/C(=C\c2ccc(C(=O)N[C@@H](CCCNC(=N)N)C(=O)N[C@@H](CCCCN)C(=O)N[C@H](C(N)=O)c3ccccc3)cc2)C1=O | 99.9%
5 | O=C(O)c1ccc(/C=C2\SC(=O)N(CC3CCCCC3)C2=O)cc1 | 23%
6 | N=C(N)NCCC[C@H](NC(=O)c1ccc(/C=C2\SC(=O)N(CC34CC5CC(CC(C5)C3)C4)C2=O)cc1)C(=O)N[C@@H](CCCCN)C(=O)N[C@H](C(N)=O)c1ccccc1 | 102%

Tested on: not listed separately
Experiment: Inhibition of DENV serotype 2 NS2B-NS3 protease expressed in Escherichia coli BL21 lambda (DE3) cells using Abz-Nle-Lys-Arg-Arg-Ser-3-(NO2)Tyr as substrate preincubated for 15 mins followed by substrate addition measured for 15 mins by FRET assay
Set-up: species or system dengue virus type 2
Method in brief: (§1)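 IC50 by FRET assay at substrate 50 μM; DENV protease at 100 nM, WNV protease at 150 nM. Measured in triplicate.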

Row | Compound | IC50
7 | CC(C)(C)CCN1C(=O)S/C(=C\c2ccc(C(=O)N[C@@H](CCCNC(=N)N)C(=O)N[C@@H](CCCCN)C(=O)N[C@H](C(N)=O)c3ccccc3)cc2)C1=O | 510 nM
8 | CC(C)(C)CN1C(=O)S/C(=C\c2ccc(C(=O)N[C@@H](CCCNC(=N)N)C(=O)N[C@@H](CCCCN)C(=O)N[C@H](C(N)=O)c3ccccc3)cc2)C1=O | 580 nM
9 | C#CCCN1C(=O)S/C(=C\c2ccc(C(=O)N[C@@H](CCCNC(=N)N)C(=O)N[C@@H](CCCCN)C(=O)N[C@H](C(N)=O)c3ccccc3)cc2)C1=O | 460 nM
10 | N=C(N)NCCC[C@H](NC(=O)c1ccc(/C=C2\SC(=O)N(CC34CC5CC(CC(C5)C3)C4)C2=O)cc1)C(=O)N[C@@H](CCCCN)C(=O)N[C@H](C(N)=O)c1ccccc1 | 740 nM

Target: Genome polyprotein (West Nile virus) (UniProt P06935)
Sequence (P06935 whole entry): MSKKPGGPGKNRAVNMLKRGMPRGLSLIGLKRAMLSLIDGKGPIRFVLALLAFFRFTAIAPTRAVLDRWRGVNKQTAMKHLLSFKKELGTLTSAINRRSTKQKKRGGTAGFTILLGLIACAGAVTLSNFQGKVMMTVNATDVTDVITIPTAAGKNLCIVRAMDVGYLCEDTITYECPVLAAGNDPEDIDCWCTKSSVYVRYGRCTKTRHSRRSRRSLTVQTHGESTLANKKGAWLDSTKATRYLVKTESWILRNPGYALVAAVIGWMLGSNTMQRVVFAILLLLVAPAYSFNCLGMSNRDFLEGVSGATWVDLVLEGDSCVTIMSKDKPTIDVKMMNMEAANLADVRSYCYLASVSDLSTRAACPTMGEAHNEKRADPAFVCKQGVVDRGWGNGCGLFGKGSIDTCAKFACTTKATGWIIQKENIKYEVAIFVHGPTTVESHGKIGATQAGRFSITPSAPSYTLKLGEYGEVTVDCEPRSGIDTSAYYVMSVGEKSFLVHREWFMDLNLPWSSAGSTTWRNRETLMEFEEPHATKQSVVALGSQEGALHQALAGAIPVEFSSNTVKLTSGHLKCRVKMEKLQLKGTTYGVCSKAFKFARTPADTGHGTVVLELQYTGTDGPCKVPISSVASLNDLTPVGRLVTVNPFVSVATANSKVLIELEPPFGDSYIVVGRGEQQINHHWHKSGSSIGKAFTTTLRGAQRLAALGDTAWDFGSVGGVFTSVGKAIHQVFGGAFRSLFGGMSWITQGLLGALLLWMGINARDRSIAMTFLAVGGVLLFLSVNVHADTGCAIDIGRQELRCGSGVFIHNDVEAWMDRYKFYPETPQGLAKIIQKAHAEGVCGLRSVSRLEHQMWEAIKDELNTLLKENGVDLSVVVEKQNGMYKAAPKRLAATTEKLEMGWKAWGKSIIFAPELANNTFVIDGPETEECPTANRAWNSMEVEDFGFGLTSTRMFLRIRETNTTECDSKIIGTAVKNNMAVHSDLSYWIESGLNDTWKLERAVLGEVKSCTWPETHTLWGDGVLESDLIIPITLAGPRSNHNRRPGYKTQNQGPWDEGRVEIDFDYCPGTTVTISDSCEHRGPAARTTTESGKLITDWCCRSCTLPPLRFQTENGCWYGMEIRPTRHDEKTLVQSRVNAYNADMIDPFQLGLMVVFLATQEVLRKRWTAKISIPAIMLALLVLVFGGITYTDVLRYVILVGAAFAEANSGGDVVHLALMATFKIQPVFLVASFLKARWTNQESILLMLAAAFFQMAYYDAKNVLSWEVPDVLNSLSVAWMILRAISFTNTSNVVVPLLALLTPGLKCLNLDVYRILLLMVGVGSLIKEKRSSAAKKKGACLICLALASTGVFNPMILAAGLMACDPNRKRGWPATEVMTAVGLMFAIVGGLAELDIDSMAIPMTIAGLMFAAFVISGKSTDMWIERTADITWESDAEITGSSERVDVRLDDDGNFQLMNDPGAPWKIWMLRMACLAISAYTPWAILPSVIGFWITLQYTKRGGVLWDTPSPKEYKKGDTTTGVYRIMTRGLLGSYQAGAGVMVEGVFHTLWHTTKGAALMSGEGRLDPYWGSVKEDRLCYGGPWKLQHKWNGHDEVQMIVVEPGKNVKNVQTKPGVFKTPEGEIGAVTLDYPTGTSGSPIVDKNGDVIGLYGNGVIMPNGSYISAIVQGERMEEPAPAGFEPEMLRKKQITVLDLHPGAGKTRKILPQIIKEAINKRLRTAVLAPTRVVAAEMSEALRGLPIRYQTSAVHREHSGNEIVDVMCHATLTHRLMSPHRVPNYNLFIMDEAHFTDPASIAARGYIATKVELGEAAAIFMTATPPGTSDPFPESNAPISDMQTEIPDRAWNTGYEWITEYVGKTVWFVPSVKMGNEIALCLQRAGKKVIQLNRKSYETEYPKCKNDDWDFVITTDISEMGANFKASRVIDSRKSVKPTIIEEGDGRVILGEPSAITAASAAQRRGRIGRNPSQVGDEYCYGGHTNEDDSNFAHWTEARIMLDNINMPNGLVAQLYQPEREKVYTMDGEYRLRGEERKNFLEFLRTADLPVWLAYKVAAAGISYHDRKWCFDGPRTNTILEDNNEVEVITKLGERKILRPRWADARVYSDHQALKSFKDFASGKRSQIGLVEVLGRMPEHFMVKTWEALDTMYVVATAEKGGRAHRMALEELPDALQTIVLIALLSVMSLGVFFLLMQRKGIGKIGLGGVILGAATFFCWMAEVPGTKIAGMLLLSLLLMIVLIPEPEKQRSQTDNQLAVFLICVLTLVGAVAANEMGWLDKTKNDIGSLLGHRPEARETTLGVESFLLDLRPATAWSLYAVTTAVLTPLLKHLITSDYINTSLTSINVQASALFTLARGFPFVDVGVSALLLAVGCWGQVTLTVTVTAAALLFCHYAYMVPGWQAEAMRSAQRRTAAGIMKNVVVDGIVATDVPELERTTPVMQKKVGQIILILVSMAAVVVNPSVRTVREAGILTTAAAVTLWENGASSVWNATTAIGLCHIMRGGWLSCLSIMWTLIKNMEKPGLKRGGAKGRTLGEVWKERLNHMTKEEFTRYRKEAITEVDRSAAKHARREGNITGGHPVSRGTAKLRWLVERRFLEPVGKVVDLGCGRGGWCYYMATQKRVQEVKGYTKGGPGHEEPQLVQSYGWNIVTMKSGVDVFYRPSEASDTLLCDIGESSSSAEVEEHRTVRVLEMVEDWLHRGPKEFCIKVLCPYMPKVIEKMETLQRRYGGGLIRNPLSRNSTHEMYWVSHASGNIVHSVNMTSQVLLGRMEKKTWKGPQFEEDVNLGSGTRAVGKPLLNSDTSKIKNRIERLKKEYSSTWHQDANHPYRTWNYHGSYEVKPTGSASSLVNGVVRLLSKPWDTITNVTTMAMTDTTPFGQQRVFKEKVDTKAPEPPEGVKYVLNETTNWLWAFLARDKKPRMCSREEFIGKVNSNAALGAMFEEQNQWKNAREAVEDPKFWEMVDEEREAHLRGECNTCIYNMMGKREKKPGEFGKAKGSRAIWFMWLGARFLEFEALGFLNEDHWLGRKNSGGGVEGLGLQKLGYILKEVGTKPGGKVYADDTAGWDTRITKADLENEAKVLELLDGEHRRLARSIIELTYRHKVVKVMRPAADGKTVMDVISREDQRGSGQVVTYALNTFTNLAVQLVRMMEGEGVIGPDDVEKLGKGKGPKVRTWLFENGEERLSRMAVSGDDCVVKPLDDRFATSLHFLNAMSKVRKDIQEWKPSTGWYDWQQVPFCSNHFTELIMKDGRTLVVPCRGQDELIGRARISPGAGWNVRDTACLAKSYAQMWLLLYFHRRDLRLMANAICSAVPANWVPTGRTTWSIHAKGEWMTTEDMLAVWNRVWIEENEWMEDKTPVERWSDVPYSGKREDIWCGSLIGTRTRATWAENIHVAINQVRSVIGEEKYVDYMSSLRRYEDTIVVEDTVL
Experiment: Inhibition of WNV NS2B-NS3 protease expressed in Escherichia coli BL21 lambda (DE3) cells using Abz-Gly-Leu-Lys-Arg-Gly-Gly-3-(NO2)Tyr as substrate at 50 uM preincubated for 15 mins followed by substrate addition measured for 15 mins by FRET assay relative to control

Row | Compound | inhibition
11 | CC(C)(C)CCN1C(=O)S/C(=C\c2ccc(C(=O)N[C@@H](CCCNC(=N)N)C(=O)N[C@@H](CCCCN)C(=O)N[C@H](C(N)=O)c3ccccc3)cc2)C1=O | 98.9%
12 | C#CCCN1C(=O)S/C(=C\c2ccc(C(=O)N[C@@H](CCCNC(=N)N)C(=O)N[C@@H](CCCCN)C(=O)N[C@H](C(N)=O)c3ccccc3)cc2)C1=O | 97.8%
13 | N=C(N)NCCC[C@H](NC(=O)c1ccc(/C=C2\SC(=O)N(CC34CC5CC(CC(C5)C3)C4)C2=O)cc1)C(=O)N[C@@H](CCCCN)C(=O)N[C@H](C(N)=O)c1ccccc1 | 107%

More lines, now with the values ahead:

Row | inhibition | Compound
14 | 40.7% | CCC(CC)N1C(=O)S/C(=C\c2ccc(C(=O)O)cc2)C1=O
15 | 93.5% | CC(C)(C)CN1C(=O)S/C(=C\c2ccc(C(=O)N[C@@H](CCCNC(=N)N)C(=O)N[C@@H](CCCCN)C(=O)N[C@H](C(N)=O)c3ccccc3)cc2)C1=O
16 | 35% | O=C(O)c1ccc(/C=C2\SC(=O)N(CC3CCCCC3)C2=O)cc1

Target: Genome polyprotein (West Nile virus, UniProt P06935)
Sequence (P06935 1371-1501 limits assumed): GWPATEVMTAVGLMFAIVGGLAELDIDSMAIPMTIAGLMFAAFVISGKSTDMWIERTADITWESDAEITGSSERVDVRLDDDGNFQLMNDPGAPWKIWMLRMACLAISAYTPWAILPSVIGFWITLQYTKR
Sequence (P06935 1502-2120 limits assumed): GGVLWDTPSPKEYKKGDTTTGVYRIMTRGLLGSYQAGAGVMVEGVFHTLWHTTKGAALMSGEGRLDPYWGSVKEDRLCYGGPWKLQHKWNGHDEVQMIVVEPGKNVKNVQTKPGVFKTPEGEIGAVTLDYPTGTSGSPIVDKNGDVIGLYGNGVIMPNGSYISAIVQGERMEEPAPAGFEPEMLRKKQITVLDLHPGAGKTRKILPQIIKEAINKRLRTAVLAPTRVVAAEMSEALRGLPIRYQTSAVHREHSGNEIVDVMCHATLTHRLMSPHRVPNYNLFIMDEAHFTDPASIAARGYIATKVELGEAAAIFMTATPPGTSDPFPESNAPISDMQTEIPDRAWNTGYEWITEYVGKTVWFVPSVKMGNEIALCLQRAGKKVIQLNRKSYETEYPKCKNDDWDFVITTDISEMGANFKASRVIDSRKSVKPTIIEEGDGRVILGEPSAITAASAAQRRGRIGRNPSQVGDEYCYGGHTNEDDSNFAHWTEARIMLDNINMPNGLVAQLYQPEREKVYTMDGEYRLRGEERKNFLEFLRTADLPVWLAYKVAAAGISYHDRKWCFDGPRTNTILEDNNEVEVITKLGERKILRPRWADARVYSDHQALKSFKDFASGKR
Experiment: Inhibition of WNV NS2B-NS3 protease expressed in Escherichia coli BL21 lambda (DE3) cells using Abz-Gly-Leu-Lys-Arg-Gly-Gly-3-(NO2)Tyr as substrate preincubated for 15 mins followed by substrate addition measured for 15 mins by FRET assay
Method in brief: as §1

Row | Compound | IC50
17 | CC(C)(C)CCN1C(=O)S/C(=C\c2ccc(C(=O)N[C@@H](CCCNC(=N)N)C(=O)N[C@@H](CCCCN)C(=O)N[C@H](C(N)=O)c3ccccc3)cc2)C1=O | 1910 nM
18 | CC(C)(C)CN1C(=O)S/C(=C\c2ccc(C(=O)N[C@@H](CCCNC(=N)N)C(=O)N[C@@H](CCCCN)C(=O)N[C@H](C(N)=O)c3ccccc3)cc2)C1=O | 2030 nM
19 | C#CCCN1C(=O)S/C(=C\c2ccc(C(=O)N[C@@H](CCCNC(=N)N)C(=O)N[C@@H](CCCCN)C(=O)N[C@H](C(N)=O)c3ccccc3)cc2)C1=O | 2120 nM
20 | N=C(N)NCCC[C@H](NC(=O)c1ccc(/C=C2\SC(=O)N(CC34CC5CC(CC(C5)C3)C4)C2=O)cc1)C(=O)N[C@@H](CCCCN)C(=O)N[C@H](C(N)=O)c1ccccc1 | 1270 nM

Target: Prothrombin (Homo sapiens) (UniProt P00734)
Experiment: Inhibition of thrombin (unknown origin) using Boc-Val-Pro-Arg-AMC as substrate at 25 uM preincubated for 15 mins followed by substrate addition measured for 10 mins by FRET assay relative to control

Row | Compound | inhibition
21 | CC(C)(C)CCN1C(=O)S/C(=C\c2ccc(C(=O)N[C@@H](CCCNC(=N)N)C(=O)N[C@@H](CCCCN)C(=O)N[C@H](C(N)=O)c3ccccc3)cc2)C1=O | 9.7%
22 | CC(C)(C)CN1C(=O)S/C(=C\c2ccc(C(=O)N[C@@H](CCCNC(=N)N)C(=O)N[C@@H](CCCCN)C(=O)N[C@H](C(N)=O)c3ccccc3)cc2)C1=O | 9.7%
23 | C#CCCN1C(=O)S/C(=C\c2ccc(C(=O)N[C@@H](CCCNC(=N)N)C(=O)N[C@@H](CCCCN)C(=O)N[C@H](C(N)=O)c3ccccc3)cc2)C1=O | 13%
24 | N=C(N)NCCC[C@H](NC(=O)c1ccc(/C=C2\SC(=O)N(CC34CC5CC(CC(C5)C3)C4)C2=O)cc1)C(=O)N[C@@H](CCCCN)C(=O)N[C@H](C(N)=O)c1ccccc1 | 6.6%

Tested on: dengue virus type 2
Experiment: Binding affinity to DENV serotype 2 NS2B-NS3 protease expressed in Escherichia coli BL21 lambda (DE3) cells by fluorescence quenching assay in absence of DENV protease inhibitor aprotinin
Method in brief: (§2)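 DENV protease held at 1 μM, aprotinin at 10 μM, inhibitor at 0, 0.5, 1, 2, 5, 10, 20, 30, 40, 48 μM. Read-out is the intrinsic Trp50 fluorescence of the protease, measured with and without aprotinin. Readings with aprotinin corrected for aprotinin's own fluorescence.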

Row | Compound | Activity
25 | C#CCCN1C(=O)S/C(=C\c2ccc(C(=O)N[C@@H](CCCNC(=N)N)C(=O)N[C@@H](CCCCN)C(=O)N[C@H](C(N)=O)c3ccccc3)cc2)C1=O | Dose-dependent effect

Tested on: dengue virus type 2
Experiment: Binding affinity to DENV serotype 2 NS2B-NS3 protease expressed in Escherichia coli BL21 lambda (DE3) cells at 0.5 to 48 uM by fluorescence quenching assay in presence of DENV protease inhibitor aprotinin
Method in brief: as §2

Row | Compound | Activity
26 | C#CCCN1C(=O)S/C(=C\c2ccc(C(=O)N[C@@H](CCCNC(=N)N)C(=O)N[C@@H](CCCCN)C(=O)N[C@H](C(N)=O)c3ccccc3)cc2)C1=O | inactive

Tested on: not listed separately
Experiment: Competitive inhibition of DENV serotype 2 NS2B-NS3 protease expressed in Escherichia coli BL21 lambda (DE3) cells using Abz-Nle-Lys-Arg-Arg-Ser-3-(NO2)Tyr as substrate preincubated for 15 mins followed by substrate addition measured for 15 mins by Cheng-Prusoff plot analysis
Set-up: species or system dengue virus type 2
Method in brief: (§3)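 DENV serotype 2 protease, FRET read-out. Substrate at 50, 100, 150, 200 μM; inhibitor at 0, 0.25, 0.5, 1, 1.5, 2, 2.5, 3 μM; triplicates, two outliers of 96 values excluded. Ki taken from the Cheng-Prusoff plot (IC50 vs substrate, Y-intercept), the Dixon plot (mean of line intersections), or the Cornish-Bowden plot.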

Row | Compound | Ki
27 | C#CCCN1C(=O)S/C(=C\c2ccc(C(=O)N[C@@H](CCCNC(=N)N)C(=O)N[C@@H](CCCCN)C(=O)N[C@H](C(N)=O)c3ccccc3)cc2)C1=O | 400 nM

Tested on: not listed separately
Experiment: Inhibition of DENV serotype 2 NS2B-NS3 protease expressed in Escherichia coli BL21 lambda (DE3) cells using Abz-Nle-Lys-Arg-Arg-Ser-3-(NO2)Tyr as substrate preincubated for 15 mins followed by substrate addition measured for 15 mins by Dixon plot analysis
Set-up: species or system dengue virus type 2
Method in brief: as §3

Row | Compound | Ki
28 | C#CCCN1C(=O)S/C(=C\c2ccc(C(=O)N[C@@H](CCCNC(=N)N)C(=O)N[C@@H](CCCCN)C(=O)N[C@H](C(N)=O)c3ccccc3)cc2)C1=O | 100 nM

Tested on: dengue virus type 2
Experiment: Competitive inhibition of DENV serotype 2 NS2B-NS3 protease expressed in Escherichia coli BL21 lambda (DE3) cells using Abz-Nle-Lys-Arg-Arg-Ser-3-(NO2)Tyr as substrate at 0.25 to 3 uM preincubated for 15 mins followed by substrate addition measured for 15 mins by Cornish-Bowden plot analysis
Method in brief: as §3

Row | Compound | inhibition
29 | C#CCCN1C(=O)S/C(=C\c2ccc(C(=O)N[C@@H](CCCNC(=N)N)C(=O)N[C@@H](CCCCN)C(=O)N[C@H](C(N)=O)c3ccccc3)cc2)C1=O | Active

Tested on: dengue virus type 2
Experiment: Inhibition of DENV serotype 2 NS2B-NS3 protease expressed in Escherichia coli BL21 lambda (DE3) cells by HPLC-based assay

Row | Compound | inhibition
30 | CCC(CC)N1C(=O)S/C(=C\c2ccc(C(=O)O)cc2)C1=O | inactive
31 | O=C(O)c1ccc(/C=C2\SC(=O)N(CC3CCCCC3)C2=O)cc1 | inactive
